“Also recorded” adds a separate entry of the source.
Assays:
mantle cell lymphoma = conditions: refractory or relapsed MCL patients; cited from earlier work
[1] = system: Granta 519 and Z138 cell lines; assay: MAP kinase pathway; type: cell-based, human; conditions: 24 hrs
[2] = previous studies; cited from earlier work
MDA-MB-157 = assay: GI50 growth inhibition assay; type: cell-based; conditions: Homo sapiens, MDA-MB-157, 96 h
Outline: (§1)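 Cell lines were grown in DMEM or RPMI with 10% FBS and pen-strep at 37°C, 5% CO₂, and were mycoplasma-negative. Cells were seeded at 2.5×10³ per 0.1 ml per well, and test compound was added 24 hrs later at the indicated concentrations. Viable cells were measured by resazurin (Cell Titer Blue) read-out 96 hrs post-treatment in duplicate wells.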

CDK5 = CDK5 (Homo sapiens, UniProt Q00535); assay: in vitro kinase assay; type: biochemical; conditions: data not shown
CDK1 = CDK1 (Homo sapiens, UniProt P06493); assay: in vitro kinase assay; type: biochemical; conditions: data not shown
Z138C = assay: GI50 growth inhibition assay; type: cell-based; conditions: Homo sapiens, 96 h
Outline: (§2)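 Cells from ATCC were grown in DMEM or RPMI with 10% FBS and penicillin-streptomycin at 37°C, humidified, 5% CO₂, and tested mycoplasma-negative. They were seeded at 2.5×10³ cells per 0.1 ml per well. Test compound was added 24 hrs after plating at a range of concentrations. Viable cells were measured by Cell Titer Blue from duplicate wells 96 hrs after treatment.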

BT-20 = assay: GI50 growth inhibition assay; type: cell-based; conditions: Homo sapiens, BT-20, 96 h
Outline: as §1

[3] = system: primary patient-derived MCL cells (MEM1, MEM2); assay: Rb and AKT pathway western blot in primary MCL; type: cell-based, human; conditions: both primary MCL samples, 18 hrs
Outline: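 Red cells were removed from primary MCL samples with ammonium chloride. Cells were then treated with increasing concentrations of test compound for 18 hrs and lysed in RIPA buffer (25mM Tris-HCl pH 7.5, 150mM NaCl, 1% NP40, 1% SDS, phosphatase inhibitors). […], nitrocellulose transfer and infrared imaging.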

GRANTA-519 = assay: GI50 growth inhibition assay; type: cell-based; conditions: Homo sapiens, Granta-519, 96 h
Outline: as §1

CDK2 = CDK2 (Homo sapiens, UniProt P24941); assay: in vitro kinase assay; type: biochemical; conditions: data not shown
MIA-PaCa-2 = assay: GI50 growth inhibition assay; type: cell-based; conditions: Homo sapiens, MIA PaCa-2, 96 h
Outline: as §2

MDA-MB-231 = assay: GI50 growth inhibition assay; type: cell-based; conditions: Homo sapiens, MDA-MB-231, 96 h
Outline: as §1

[4] = system: Granta 519 and Z138C cells; assay: CDK4/CYCLIN D/Rb pathway western blot; type: cell-based, human; conditions: 24 hours
Outline: (§3)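 Granta 519 and Z138C cells (RPMI or DMEM, 10% FBS, pen-strep, 37°C, 5% CO₂) received vehicle or increasing concentrations of test compound for 24 hours. Whole-cell extracts were made in NP-40 lysis buffer (Tris pH 7.4, NaF, Na₃VO₄), run on SDS-PAGE and blotted to nitrocellulose. Detection used infrared imaging, GAPDH was the loading control, and 4 independent experiments were done.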

[5] = maximum tolerated dose study; type: in vivo, CD-1 mice
Outline: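 Female CD-1 mice (10–12 weeks), n=3 per group, were used. One arm received a single ip dose of 100 or 200 mg/kg, with toxicity signs and body weight followed for 7 days. The other arm received 200mg/kg ip for 5 consecutive days, followed for 10 days.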

Z138C xenograft = assay: Z138C tumor xenograft assay; type: in vivo, nu/nu mice
COLO-205 = assay: GI50 growth inhibition assay; type: cell-based; conditions: Homo sapiens, COLO 205, 96 h
Outline: as §1

[6] = system: exponentially growing Z138 cells; assay: p65; type: cell-based, human; conditions: 24 hrs
Outline: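 Exponentially growing Z138 cells were exposed to test compound. Whole-cell extracts were probed by western blot for p65 (NF-kB) phosphorylation.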

Z138C cells = assay: cell cycle distribution, propidium iodide flow cytometry; type: cell-based, human; conditions: 24 hours
Outline: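 Z138C cells were treated with DMSO or increasing concentrations of test compound for 24 hours. They were then ethanol-fixed, PBS-washed and stained with RNase plus propidium iodide at 37°C for 20 min. DNA content was measured by flow cytometry to assign cell-cycle phases.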

[7] = system: primary patient-derived MCL cells (MEM1 ibrutinib-sensitive, MEM2 ibrutinib-resistant); assay: Annexin V staining of primary patient-derived MCL; type: cell-based, human; conditions: 5µM ON123300; 24 hrs (legend: 18 hrs)
Outline: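 Patient MCL specimens (lymph node or peripheral blood) made into single-cell suspensions and cryopreserved in 90% FBS/10% DMSO in liquid nitrogen. Cells exposed to the indicated concentrations of test compound for 18 hrs. Apoptosis read as FITC-Annexin V staining by flow cytometry.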

BT-474 = assay: GI50 growth inhibition assay; type: cell-based; conditions: Homo sapiens, BT-474, 96 h
Outline: as §2

DLD-1 = assay: GI50 growth inhibition assay; type: cell-based; conditions: Homo sapiens, DLD-1, 96 h
Outline: as §1

MCL cell lines = assay: GI50 assays, MCL cell lines versus other tumor types; type: cell-based, human; conditions: over a 96 hr period
Outline: as §1

CDK8 = CDK8 (Homo sapiens, UniProt P49336); assay: in vitro kinase assay; type: biochemical; conditions: data not shown
SW480 = assay: GI50 growth inhibition assay; type: cell-based; conditions: Homo sapiens, SW480, 96 h
Outline: as §1

HeLa cells = assay: TNF-α induced p65 NF-kB phosphorylation western blot; type: cell-based, human; conditions: 5ng/ml TNF-α for 5 min after treatment
Outline: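 Positive-control system: HeLa cells were pretreated with test compound, then stimulated with 5ng/ml TNF-α for 5 min. Phospho-p65 NF-kB was assessed by western blot of whole-cell extracts.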

HCT-15 = assay: GI50 growth inhibition assay; type: cell-based; conditions: Homo sapiens, HCT-15, 96 h
Outline: as §1

[8] = plasma level pharmacokinetics; type: in vivo, CD-1 mice; conditions: for area under the curve (AUC) as molar concentration / area under the curve (AUC): plasma
Outline: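 Female CD-1 mice (10–12 weeks) received 50mg/kg test compound dissolved in water, ip or by oral gavage. Sampling was at 10, 30 min and 1, 2, 4, 8 h, n=2 per time point, with heart-puncture blood into heparin/EDTA tubes. Plasma was analysed by LC/MS, and AUC was calculated by the trapezoidal rule.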

[9] = system: Granta 519 and Z138C cells; assay: PI3K/AKT/mTOR pathway western blot; type: cell-based, human; conditions: 24 hours
Outline: as §3

SNU-398 = assay: GI50 growth inhibition assay; type: cell-based; conditions: Homo sapiens, SNU-398, 96 h
Outline: as §1

[10] = system: Granta 519 and Z138C cells; assay: apoptosis markers; type: cell-based, human
Outline: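 Granta 519 and Z138C cells were treated with test compound, then lysed in NP-40 buffer. Western blots on nitrocellulose assessed full-length caspases 3, 7 and 9 and PARP cleavage as apoptosis markers.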

SNU-5 = assay: GI50 growth inhibition assay; type: cell-based; conditions: Homo sapiens, SNU-5, 96 h
Outline: as §1

Chain of CDK8 (P49336 whole entry): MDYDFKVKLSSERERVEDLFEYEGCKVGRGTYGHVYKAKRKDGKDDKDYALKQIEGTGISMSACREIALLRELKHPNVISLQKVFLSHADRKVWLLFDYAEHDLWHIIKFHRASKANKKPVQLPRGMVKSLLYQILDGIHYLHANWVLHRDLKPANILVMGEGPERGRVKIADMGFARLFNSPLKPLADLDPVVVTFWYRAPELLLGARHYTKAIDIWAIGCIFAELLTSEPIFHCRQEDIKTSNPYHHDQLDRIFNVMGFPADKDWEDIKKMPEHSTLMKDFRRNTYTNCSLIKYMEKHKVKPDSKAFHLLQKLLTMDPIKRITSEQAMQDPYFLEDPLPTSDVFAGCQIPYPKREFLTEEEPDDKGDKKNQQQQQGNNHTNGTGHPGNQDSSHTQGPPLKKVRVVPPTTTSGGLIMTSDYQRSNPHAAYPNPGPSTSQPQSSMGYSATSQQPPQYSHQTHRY
Chain of CDK8 (P24863 whole entry partner): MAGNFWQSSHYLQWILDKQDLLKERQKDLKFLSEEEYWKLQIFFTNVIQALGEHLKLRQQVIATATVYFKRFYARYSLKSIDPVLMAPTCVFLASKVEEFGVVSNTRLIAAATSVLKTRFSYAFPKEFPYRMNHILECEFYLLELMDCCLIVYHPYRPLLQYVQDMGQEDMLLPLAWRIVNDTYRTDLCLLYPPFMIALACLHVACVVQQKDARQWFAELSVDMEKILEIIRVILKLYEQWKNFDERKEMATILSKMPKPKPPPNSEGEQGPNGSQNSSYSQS
Chain of CDK1 (P06493 whole entry): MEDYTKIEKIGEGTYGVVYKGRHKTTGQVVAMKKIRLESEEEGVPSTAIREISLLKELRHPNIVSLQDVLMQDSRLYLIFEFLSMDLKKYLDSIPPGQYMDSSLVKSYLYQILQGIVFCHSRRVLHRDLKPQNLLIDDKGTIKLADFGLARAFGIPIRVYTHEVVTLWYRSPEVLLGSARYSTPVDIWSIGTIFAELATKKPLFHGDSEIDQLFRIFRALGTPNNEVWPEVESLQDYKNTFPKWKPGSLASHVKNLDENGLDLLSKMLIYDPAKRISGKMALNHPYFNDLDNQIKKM
Chain of CDK1 (P14635 whole entry, further chain): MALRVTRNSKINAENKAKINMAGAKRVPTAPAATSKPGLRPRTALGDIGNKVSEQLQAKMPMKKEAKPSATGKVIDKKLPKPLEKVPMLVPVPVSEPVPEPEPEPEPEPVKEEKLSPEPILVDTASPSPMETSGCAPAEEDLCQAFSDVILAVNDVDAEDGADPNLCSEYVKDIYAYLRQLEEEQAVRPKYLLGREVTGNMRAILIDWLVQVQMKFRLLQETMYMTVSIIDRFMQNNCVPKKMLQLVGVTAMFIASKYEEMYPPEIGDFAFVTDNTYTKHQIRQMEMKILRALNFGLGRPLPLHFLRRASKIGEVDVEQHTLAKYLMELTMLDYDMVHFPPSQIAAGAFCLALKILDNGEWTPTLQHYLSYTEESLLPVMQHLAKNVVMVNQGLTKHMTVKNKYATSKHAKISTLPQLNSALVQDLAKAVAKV
Chain of CDK5 (Q00535 whole entry): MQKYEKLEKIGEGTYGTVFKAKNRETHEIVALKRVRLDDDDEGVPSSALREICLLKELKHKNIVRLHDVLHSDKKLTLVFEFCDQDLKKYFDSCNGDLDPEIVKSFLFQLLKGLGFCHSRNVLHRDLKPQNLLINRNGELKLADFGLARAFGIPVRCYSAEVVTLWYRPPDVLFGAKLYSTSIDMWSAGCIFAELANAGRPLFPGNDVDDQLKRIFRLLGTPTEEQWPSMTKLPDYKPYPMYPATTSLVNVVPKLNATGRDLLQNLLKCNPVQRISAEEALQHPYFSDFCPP
Chain of CDK5 (Q15078 99-307 partner limits assumed): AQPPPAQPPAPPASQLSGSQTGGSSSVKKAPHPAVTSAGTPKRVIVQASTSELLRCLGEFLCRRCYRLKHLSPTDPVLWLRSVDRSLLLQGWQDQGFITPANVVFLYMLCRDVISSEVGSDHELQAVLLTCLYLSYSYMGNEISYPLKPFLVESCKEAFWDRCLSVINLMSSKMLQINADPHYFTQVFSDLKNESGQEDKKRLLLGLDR

C=CC(=O)N1CCC[C@@H](n2nc(-c3ccc(Oc4ccccc4)cc3)c3c(N)ncnc32)C1 [Ibrutinib]
patients with complete remission (mantle cell lymphoma): approximately 21%

N#CC(=C(/N)Sc1ccccc1N)/C(C#N)=C(/N)Sc1ccccc1N [U0126]
phosphorylation status of MEK or ERK kinases [1]: potently inhibited

CN1CCN(c2ccc(Nc3ncc4cc(C#N)c(=O)n(C5CCCC5)c4n3)cc2)CC1 [ON123300, 8-cyclopentyl-2-[4-(4-methyl-piperazin-1-yl)-phenylamino]-7-oxo-7,8-dihydro-pyrid o[2,3-d]pyrimidine-6-carbonitrile]
blood-brain barrier crossing [2]: readily crosses the blood-brain barrier
GI50 (MDA-MB-157): 250 nM
inhibitory activity against CDK5 (CDK5): little inhibitory activity
inhibitory activity against CDK1 (CDK1): little inhibitory activity
GI50 (Z138C): 25 nM
GI50 (BT-20): 100 nM
levels of Rb and AKT phosphorylation [3]: reductions in the levels of Rb and AKT phosphorylation
phosphorylation of S6RB [3]: inhibited
GI50 (GRANTA-519): 35 nM
inhibitory activity against CDK2 (CDK2): little inhibitory activity
GI50 (MIA-PaCa-2): 250 nM
GI50 (MDA-MB-231): 200 nM
levels of CDK4 and CDK2 [4]: unaffected
p21 levels [4]: loss of p21 levels
levels of CYCLIN D1 ([4]; as a function of concentration): declined
phosphorylation of pRb and p130 ([4]; increasing concentrations): inhibited the phosphorylation of pRb and p130
survival rate ([5]; 200mg/kg ip for 5 consecutive days, at least 10 days post-administration): 100%
signs of toxicity ([5]; 200mg/kg ip for 5 consecutive days, data not shown): did not exhibit any signs of toxicity
toxicity ([5]; mice, administered orally or intraperitoneally): minimally toxic
survival rate ([5]; single ip dose 100 or 200 mg/kg, 7 days): 100%
signs of toxicity and body weights ([5]; single ip dose 100 or 200 mg/kg, monitored 7 days): No signs of toxicity or weight loss
total body weights (Z138C xenograft; 100mg/kg daily treatment): did not cause a significant reduction
tumor growth (Z138C xenograft; 100mg/kg daily, ip, 2-week period, p<0.05): significantly inhibited; also recorded: markedly inhibited tumor growth
GI50 (COLO-205): 200 nM
phosphorylation status of p65 (NF-kB) [6]: no change
concentrations at which cells accumulated in the G1 phase (Z138C cells): 0.1 to 1.0 µM
accumulation of cells in the sub-G1 phase (Z138C cells; for ON123300 at higher concentrations): eventually accumulated in the sub-G1 phase
cells stained Annexin V+ [7]: ~100%
GI50 (BT-474): 250 nM
phosphorylation status of MEK or ERK kinases [1]: neither ON123300 nor PD0332991 has any effect
GI50 (DLD-1): 100 nM
concentrations inducing growth arrest and cell death (MCL cell lines): 25 to 50 nM
inhibitory activity against CDK8 (CDK8): little inhibitory activity
GI50 (SW480): 100 nM
phosphorylation status of p65 (HeLa cells): little or no effect
GI50 (HCT-15): 400 nM
oral bioavailability ([8]; mice): orally bio-available
area under the curve (AUC) as molar concentration ([8]; 50mg/kg ip): 16.71 µM/ml/hr
area under the curve (AUC) ([8]; 50mg/kg ip injection): 7.18 µg/mL/h
area under the curve (AUC) ([8]; 50mg/kg oral gavage (po)): 2.78 µg/mL/h
area under the curve (AUC) as molar concentration ([8]; 50mg/kg po): 6.47 µM/ml/hr
AKT Ser473 phosphorylation [9]: inhibition of AKT Ser473 phosphorylation
FOXO1 phosphorylation [9]: inhibition of FOXO1 phosphorylation
mTOR phosphorylation at Ser2481 [9]: inhibition of mTOR phosphorylation at Ser2481
phosphorylation of 4EBP1 and S6RB [9]: inhibited
GI50 (SNU-398): 300 nM
PARP cleavage at lower concentrations ([10]; 72–96 hrs incubation, data not shown): readily resulted in PARP cleavage
concentration at which PARP cleavage is seen ([10]; 24 hrs): greater than or equal to 2.5 µM
levels of full-length caspases 3, 7 and 9 ([10]; 24 hrs): decreases in the levels of full-length forms of caspases 3, 7 and 9
GI50 (SNU-5): 200 nM

From article PMC4703501 (Leukemia, 2015)
